Source: ChEMBL document CHEMBL1155306, “Inhibitors of HIV-1 attachment. Part 3: A preliminary survey of the effect of structural variation of the benzamide moiety on antiviral activity” (Bioorg Med Chem Lett, 2009)

Columns and labels:
[1] = test system: Human immunodeficiency virus 1; assay: Antiviral activity against HIV1 infected human HeLa67 cells coexpressing JRFL-LUCENV after 3 days by luciferase reporter assay; type: functional, organism-based; details: Human immunodeficiency virus 1, HeLa67, 72 h
How it was run: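 JRFL-Luc ΔEnv pseudotyped virus, titered by serial dilution on HeLa67 cells (CD4+/CCR5+). Fourfold serial dilutions of compound added to infected cells at the time of infection. Luciferase activity read after three days and compared with no-compound controls to derive EC50. Values are means of two or more experiments.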

[2] = Cytotoxicity against human HeLa67 cell after 3 days by XTT assay; type: cell-based; details: HeLa67 cells
How it was run: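 HeLa67 cells treated in parallel with the antiviral assay. Viability read by XTT three days after compound addition. Values are means of two or more experiments unless noted otherwise.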

| SMILES | EC50 [1] | CC50 at 72 h [2] |
| --- | --- | --- |
| Cc1ccncc1C(=O)N1CCN(C(=O)C(=O)c2c[nH]c3ccccc23)CC1 | 86.5 µM | > 300 µM |
| O=C(C(=O)N1CCN(C(=O)c2cc(F)c(F)c(F)c2)CC1)c1c[nH]c2ccccc12 | 55 µM | > 300 µM |
| O=C(C(=O)N1CCN(C(=O)c2ccccc2O)CC1)c1c[nH]c2ccccc12 | 3.65 µM | 194 µM |
| O=C(C(=O)N1CCN(C(=O)c2cc(F)c(F)c(F)c2F)CC1)c1c[nH]c2ccccc12 | > 100 µM | > 300 µM |
| O=C(C(=O)N1CCN(C(=O)c2cccc(Cl)c2F)CC1)c1c[nH]c2ccccc12 | 3.5 µM | > 300 µM |
| O=C(C(=O)N1CCN(C(=O)c2ccc(Cl)c(Cl)c2)CC1)c1c[nH]c2ccccc12 | 14.5 µM | 123 µM |
| CN(C)c1ccccc1C(=O)N1CCN(C(=O)C(=O)c2c[nH]c3ccccc23)CC1 | > 0.5 µM | 89 µM |
| O=C(C(=O)N1CCN(C(=O)c2ccc(Cl)cc2Cl)CC1)c1c[nH]c2ccccc12 | 37 µM | 111 µM |
| COc1ccccc1C(=O)N1CCN(C(=O)C(=O)c2c[nH]c3ccccc23)CC1 | > 10 µM | > 300 µM |
| O=C(C(=O)N1CCN(C(=O)c2ccc(Cl)cc2)CC1)c1c[nH]c2ccccc12 | 65.8 µM | 92 µM |
| O=C(C(=O)N1CCN(C(=O)c2cccc3ccccc23)CC1)c1c[nH]c2ccccc12 | > 100 µM | > 300 µM |
| CN(C)c1ccc(C(=O)N2CCN(C(=O)C(=O)c3c[nH]c4ccccc34)CC2)cc1 | > 100 µM | > 300 µM |
| O=C(C(=O)N1CCN(C(=O)c2cc(F)c(F)cc2F)CC1)c1c[nH]c2ccccc12 | 36.5 µM | > 300 µM |
| O=C(C(=O)N1CCN(C(=O)c2ccc(F)cc2F)CC1)c1c[nH]c2ccccc12 | 6 µM | > 300 µM |
| CCCc1ccc(C(=O)N2CCN(C(=O)C(=O)c3c[nH]c4ccccc34)CC2)cc1 | 82 µM | 48 µM |
| O=C(C(=O)N1CCN(C(=O)c2ccc(Br)cc2)CC1)c1c[nH]c2ccccc12 | 30 µM | > 240 µM |
| O=C(C(=O)N1CCN(C(=O)C2CCCCC2)CC1)c1c[nH]c2ccccc12 | 3.5 µM | > 300 µM |
| CN(C)c1cccc(C(=O)N2CCN(C(=O)C(=O)c3c[nH]c4ccccc34)CC2)c1 | > 0.5 µM | 230 µM |
| CC(C)(C)c1ccc(C(=O)N2CCN(C(=O)C(=O)c3c[nH]c4ccccc34)CC2)cc1 | 9 µM | 31 µM |
| O=C(C(=O)N1CCN(C(=O)CC2CCCCC2)CC1)c1c[nH]c2ccccc12 | > 100 µM | 158 µM |

| SMILES | EC50 [1] | CC50 at 72 h [2] |
| --- | --- | --- |
| O=C(C(=O)N1CCN(C(=O)c2cccc(Br)c2)CC1)c1c[nH]c2ccccc12 | 6.7 µM | 76 µM |
| O=C(C(=O)N1CCN(C(=O)c2ccccc2Br)CC1)c1c[nH]c2ccccc12 | 10.5 µM | > 300 µM |
| O=C(C(=O)N1CCN(C(=O)c2ccc(F)c(F)c2)CC1)c1c[nH]c2ccccc12 | 8.3 µM | > 300 µM |
| O=C(C(=O)N1CCN(C(=O)c2ccccc2)CC1)c1c[nH]c2cccc(F)c12 |  | > 300 µM |
| O=C(C(=O)N1CCN(C(=O)c2ccc(O)cc2)CC1)c1c[nH]c2ccccc12 | 2.49 µM | 136 µM |
| O=C(C(=O)N1CCN(C(=O)c2ccccc2Cl)CC1)c1c[nH]c2ccccc12 | 35 µM | > 300 µM |
| COc1cccc(C(=O)N2CCN(C(=O)C(=O)c3c[nH]c4ccccc34)CC2)c1 | > 56 µM | > 300 µM |
| O=C(C(=O)N1CCN(C(=O)c2ccc(F)cc2)CC1)c1c[nH]c2ccccc12 | 8.91 µM | 280 µM |
| O=C(C(=O)N1CCN(C(=O)c2cccc(Cl)c2)CC1)c1c[nH]c2ccccc12 | 17.5 µM | 117 µM |
| COc1ccc(C(=O)N2CCN(C(=O)C(=O)c3c[nH]c4ccccc34)CC2)cc1 | 30.2 µM | 129 µM |
| O=C(C(=O)N1CCN(C(=O)c2cccc(F)c2)CC1)c1c[nH]c2ccccc12 | 2.76 µM | 200 µM |
| O=C(C(=O)N1CCN(C(=O)Cc2ccccc2)CC1)c1c[nH]c2ccccc12 | > 100 µM | > 300 µM |
| O=C(C(=O)N1CCN(C(=O)c2cccnc2)CC1)c1c[nH]c2ccccc12 | 4.2 µM | > 300 µM |
| Cc1ccc(C(=O)N2CCN(C(=O)C(=O)c3c[nH]c4ccccc34)CC2)cc1 | 8.38 µM | > 99 µM |
| O=C(C(=O)N1CCN(C(=O)c2ccccn2)CC1)c1c[nH]c2ccccc12 | 1.55 µM | > 300 µM |
| O=C(C(=O)N1CCN(C(=O)Cc2ccccc2)CC1)c1c[nH]c2cccc(F)c12 | > 50 µM | > 300 µM |
| O=C(C(=O)N1CCN(C(=O)c2cccc(Cl)c2Cl)CC1)c1c[nH]c2ccccc12 | 18 µM | 235 µM |
| O=C(C(=O)N1CCN(C(=O)c2c(F)cc(F)cc2F)CC1)c1c[nH]c2ccccc12 | > 54 µM | > 300 µM |
| O=C(C(=O)N1CCN(C(=O)c2c(F)cccc2F)CC1)c1c[nH]c2ccccc12 | 6.7 µM | > 300 µM |

Continued, in another order:

| EC50 [1] | SMILES | CC50 at 72 h [2] |
| --- | --- | --- |
| 0.0032 µM | O=C(C(=O)N1CCN(C(=O)c2sccc2Br)CC1)c1c[nH]c2cccc(F)c12 | 69.7 µM |
| 0.0031 µM | O=C(C(=O)N1CCN(C(=O)c2occc2Cl)CC1)c1c[nH]c2cccc(F)c12 | 250 µM |
| 0.0228 µM | Cc1nc(C(=O)N2CCN(C(=O)C(=O)c3c[nH]c4cccc(F)c34)CC2)cs1 | > 300 µM |
| 0.0237 µM | O=C(C(=O)N1CCN(C(=O)c2ccncc2)CC1)c1c[nH]c2cccc(F)c12 | > 205 µM |
| 0.0045 µM | O=C(C(=O)N1CCN(C(=O)c2ccccn2)CC1)c1c[nH]c2cccc(F)c12 | > 300 µM |
| 0.0173 µM | Cc1ccsc1C(=O)N1CCN(C(=O)C(=O)c2c[nH]c3cccc(F)c23)CC1 | 260 µM |
| 0.154 µM | O=C(C(=O)N1CCN(C(=O)c2cccnc2)CC1)c1c[nH]c2cccc(F)c12 | > 300 µM |
| 0.0718 µM | O=C(C(=O)N1CCN(C(=O)c2cc[nH]n2)CC1)c1c[nH]c2cccc(F)c12 | > 300 µM |
| 0.156 µM | O=C(C(=O)N1CCN(C(=O)c2ccno2)CC1)c1c[nH]c2cccc(F)c12 | > 300 µM |
| 0.007 µM | N#Cc1ccoc1C(=O)N1CCN(C(=O)C(=O)c2c[nH]c3cccc(F)c23)CC1 | 187 µM |
| 1.23 µM | O=C(C(=O)N1CCN(C(=O)c2c[nH]cn2)CC1)c1c[nH]c2cccc(F)c12 | > 300 µM |
| 0.391 µM | O=C(C(=O)N1CCN(C(=O)c2ccccc2F)CC1)c1c[nH]c2ccccc12 | 101 µM |
| 0.0004 µM | O=C(C(=O)N1CCN(C(=O)c2ccsc2)CC1)c1c[nH]c2cccc(F)c12 | > 300 µM |
| 0.0054 µM | O=C(C(=O)N1CCN(C(=O)c2ccco2)CC1)c1c[nH]c2cccc(F)c12 | > 300 µM |
| 0.0119 µM | O=C(C(=O)N1CCN(C(=O)c2sccc2Cl)CC1)c1c[nH]c2cccc(F)c12 | 50.5 µM |
| 0.0087 µM | O=C(C(=O)N1CCN(C(=O)c2cscn2)CC1)c1c[nH]c2cccc(F)c12 | > 250 µM |
| 0.0007 µM | O=C(C(=O)N1CCN(C(=O)c2cccs2)CC1)c1c[nH]c2cccc(F)c12 | > 300 µM |
| 0.0014 µM | O=C(C(=O)N1CCN(C(=O)c2occc2Br)CC1)c1c[nH]c2cccc(F)c12 | 236 µM |
| 0.0204 µM | O=C(C(=O)N1CCN(C(=O)c2ccoc2)CC1)c1c[nH]c2cccc(F)c12 | > 300 µM |
